From ChEMBL document CHEMBL1123761, “Inhibition of the mammalian beta-lactamase renal dipeptidase (dehydropeptidase-I) by (Z)-2-(acylamino)-3-substituted-propenoic acids” (J Med Chem, 1987)
Non-standard residues stand in square brackets, D forms with d. Residues, ends and D or L forms follow the SMILES beside them. *: point of attachment. Isovaleryl = CC(C)CC(=O)*; Dhb = C/C=C(\N)C(=O)O; Butyryl = CCCC(=O)*

What follows are compounds tested against T1, Dipeptidase 1 (Sus scrofa, UniProt P22412) (assay: Inhibitory activity against beta-lactamase renal dipeptidase).
T1 sequence (P22412 whole entry): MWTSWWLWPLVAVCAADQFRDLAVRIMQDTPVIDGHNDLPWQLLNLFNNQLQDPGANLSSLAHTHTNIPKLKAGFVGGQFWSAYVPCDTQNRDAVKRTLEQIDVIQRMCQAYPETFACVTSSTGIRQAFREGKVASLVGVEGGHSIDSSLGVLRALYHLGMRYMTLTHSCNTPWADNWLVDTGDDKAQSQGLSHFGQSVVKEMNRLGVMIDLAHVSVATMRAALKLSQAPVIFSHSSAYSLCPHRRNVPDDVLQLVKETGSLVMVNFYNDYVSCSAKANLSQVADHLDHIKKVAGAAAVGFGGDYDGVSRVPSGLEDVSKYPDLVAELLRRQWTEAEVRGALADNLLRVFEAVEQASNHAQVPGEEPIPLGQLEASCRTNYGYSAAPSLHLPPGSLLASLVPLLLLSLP

Row | Compound | Ki [nM]
1 | CC1(C)CC1C(=O)N/C(=C\CCCCC(=O)O)C(=O)O (configuration not stated) | 58
2 | CC1(C)CC1C(=O)N/C(=C\CCCCSc1ccccc1C(=O)O)C(=O)O (configuration not stated) | 60
3 | CC1(C)CC1C(=O)N/C(=C\CCCCCNCCP(=O)(O)O)C(=O)O (configuration not stated) | 580
4 | CC1(C)CC1C(=O)N/C(=C\CCCCCNCP(=O)(O)O)C(=O)O (configuration not stated) | 400
5 | CCN(CC)CCCCC/C=C(\NC(=O)C1CC1(C)C)C(=O)O (configuration not stated) | 860
6 | C/C=C(\NC(=O)C1CCCCC1)C(=O)O | 15000
7 | CC1(C)CC1C(=O)N/C(=C\CCCCCBr)C(=O)O (configuration not stated) | 270
8 | CC1(C)CC1C(=O)N/C(=C\CCCCCCCN)C(=O)O (configuration not stated) | 810
9 | COCCCCC/C=C(\NC(=O)C1CC1(C)C)C(=O)O (configuration not stated) | 180
10 | C/C=C(\NC(=O)[C@@H]1C[C@H]1CC)C(=O)O | 1600
11 | CC1(C)CC1C(=O)N/C(=C\CCCCCCCBr)C(=O)O (configuration not stated) | 110
12 | C/C=C(\NC(=O)CCCCCNC(=O)CC)C(=O)O | 41000
13 | CCCCCCCCC/C=C(\NC(=O)C1CC1(C)C)C(=O)O (configuration not stated) | 110
14 | CN(CCCCCC/C=C(\NC(=O)C1CC1(C)C)C(=O)O)CC(=O)O (configuration not stated) | 400
15 | C/C=C(\NC(=O)CC1CCCCC1)C(=O)O | 25000
16 | CCCCCCCC/C=C(\NC(=O)C1CC1(C)C)C(=O)O (configuration not stated) | 110
17 | C/C=C(\NC(=O)CCCCC(=O)N/C(=C\C)C(=O)O)C(=O)O | 10000
18 | CC1(C)CC1C(=O)N/C(=C\CCCCSc1ncccc1C(=O)O)C(=O)O (configuration not stated) | 40
19 | CC1(C)C[C@@H]1C(=O)N/C(=C\CCCCCNC(C)(C)P(=O)(O)O)C(=O)O | 180
20 | CC1(C)CC1C(=O)N/C(=C\CCCCBr)C(=O)O (configuration not stated) | 150
21 | C=CCCCCCCCCC(=O)N/C(=C\C)C(=O)O | 34000
22 | CC(=O)NC(CSCCCC/C=C(\NC(=O)[C@H]1CC1(C)C)C(=O)O)C(=O)O (some centres not stated) | 60
23 | COCCCC/C=C(\NC(=O)C1CC1(C)C)C(=O)O (configuration not stated) | 160
24 | CC1(C)CC1C(=O)N/C(=C\CCCSCP(=O)(O)O)C(=O)O (configuration not stated) | 220
25 | CC(NCCCCC/C=C(\NC(=O)C1CC1(C)C)C(=O)O)P(=O)(O)O (configuration not stated) | 280
26 | CC1(C)CC1C(=O)N/C(=C\CCCCCNC(N)=O)C(=O)O (configuration not stated) | 300
27 | C/C=C(\NC(=O)C1CC1(F)F)C(=O)O (configuration not stated) | 2100
28 | C/C=C(\NC(=O)CCCCC(=O)OCC)C(=O)O | 18000
29 | C/C=C(\NC(=O)CCCCC#N)C(=O)O | 25000

What follows are compounds tested against T2, Dipeptidase 1 (Sus scrofa) (UniProt P22412) (assay: Inhibitory activity against beta-lactamase renal dipeptidase at a concentration of 100 uM).
T2 sequence (whole entry): T1 sequence (P22412 whole entry)
Method in brief: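 Inhibitor was incubated with solubilized renal dipeptidase (50–75% ammonium sulfate fraction, 5 µg) in 50 mM MOPS pH 7.1 for 5 min at 37 °C. Glycyldehydrophenylalanine was then added to 50 µM. Rate was followed as the absorbance decrease at 275 nm over 10 min and compared with the uninhibited rate.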

Row | Compound | inhibition [%]
30 | C/C=C(\NC(=O)C1(C)CC1)C(=O)O | 16
31 | C/C=C(\NC(=O)CC1=CCCCC1)C(=O)O | 50
32 | C/C=C(\NC(=O)C(CCC)CCC)C(=O)O | 13
33 | C/C=C(\NC(=O)C1C(C(C)(C)C)C1(C)C)C(=O)O (configuration not stated) | 44
34 | CO/C=C(\NC(=O)c1ccccc1)C(=O)O | 23
35 | C/C=C(\NC(=O)C1C(C)(C)C1(C)C)C(=O)O | 10
36 | C/C=C(\NC(=O)/C=C/c1ccccc1)C(=O)O | 0
37 | C/C=C(\NC(=O)CCC1CCCC1)C(=O)O | 56
38 | C/C=C(\NC(=O)CC1CC2CCC1C2)C(=O)O (configuration not stated) | 54
39 | C/C=C(\NC(=O)C(C)(C)C)C(=O)O | 0
40 | C/C=C(\NC(=O)Cc1ccccc1)C(=O)O | 21
41 | C/C=C(\NC(=O)C1(C)CCCCC1)C(=O)O | 11
42 | C/C=C(\NC(=O)c1c(Cl)cccc1Cl)C(=O)O | 0
43 | C/C=C(\NC(=O)c1ccc(C)cc1)C(=O)O | 2.5
44 | CC(C)=C(NC(=O)c1ccccc1)C(=O)O | 4
45 | C[C@H](N)C(=O)N/C(=C\Cl)C(=O)O | 6
46 | O=C(CO)N/C(=C\c1ccccc1)C(=O)O | 4
47 | CC(C)=C(NC(=O)C1CC1(C)C)C(=O)O (configuration not stated) | 57
48 | C/C=C(\NC(=O)c1ccc(OC)cc1)C(=O)O | 0
49 | C/C=C(\NC(=O)CCl)C(=O)O | 52
50 | C/C=C(\NC(=O)CCCCCCCCCCCCC)C(=O)O | 45
51 | C/C=C(\NC(=O)CCCCCCCCC)C(=O)O | 58
52 | C/C=C(\NC(=O)C(C)C)C(=O)O | 31
53 | C/C=C(\NC(=O)c1ccc2ccccc2c1)C(=O)O | 3

Row | Compound | inhibition [%]
54 | C/C=C(\NC(=O)CCCCCCCCCCCCCCCCC)C(=O)O | 12
55 | C/C=C(\NC(=O)CCC1CCCCC1)C(=O)O | 54
56 | C/C=C(\NC(=O)C12CC3CC(CC(C3)C1)C2)C(=O)O | 3
57 | C/C=C(\NC(=O)CC)C(=O)O | 43
58 | C/C=C(\NC(=O)CCCC(=O)N(C)C)C(=O)O | 46
59 | C/C=C(\NC(=O)c1ccco1)C(=O)O | 57
60 | C/C=C(\NC(=O)CCCCC)C(=O)O | 54
61 | C/C=C(\NC(=O)CNC(=O)CC(C)C)C(=O)O (Isovaleryl-Gly-[Dhb]-OH) | 5
62 | C=CCCC(=O)N/C(=C\C)C(=O)O | 57
63 | C/C=C(\NC(=O)COc1ccccc1)C(=O)O | 3
64 | C/C=C(\NC(=O)CCCCCC)C(=O)O | 49
65 | C/C=C(\NC(=O)c1ccc(Cl)cc1)C(=O)O | 7
66 | C/C=C(\NC(=O)C(CC)CCCC)C(=O)O (configuration not stated) | 33
67 | C=C(NC(=O)c1ccccc1)C(=O)O | 9
68 | C/C=C(\NC(=O)CCc1ccccc1)C(=O)O | 30
69 | C/C=C(\NC(C)=O)C(=O)O | 12
70 | C/C=C(\NC(=O)CN)C(=O)O (H-Gly-[Dhb]-OH) | 6
71 | C/C=C(\NC(=O)CCCCC(C)C)C(=O)O | 57
72 | O=C(O)/C(=C/Cl)NC(=O)c1ccccc1 | 36
73 | C/C=C(\NC(=O)/C=C/C=C/C)C(=O)O | 0
74 | C/C=C(\NC(=O)CNC(=O)CCC)C(=O)O (Butyryl-Gly-[Dhb]-OH) | 5
75 | C/C=C(\NC(=O)C1C(C=C(C)C)C1(C)C)C(=O)O (configuration not stated) | 15
76 | C/C=C(\NC(=O)CC12CC3CC(CC(C3)C1)C2)C(=O)O | 33
77 | C/C=C(\NC(=O)CCC1CCCO1)C(=O)O (configuration not stated) | 51
